Measured values reported in ChEMBL document CHEMBL3808298, “The combination of quinazoline and chalcone moieties leads to novel potent heterodimeric modulators of breast cancer resistance protein (BCRP/ABCG2)” (Eur J Med Chem, 2016).
Each block holds one compound with its values, some of them ahead of it. Calls of active or inactive are those of the source. No cut-off for these calls is given here.

Key:
[1] = Cytotoxicity against MDCK2 cells expressing human C-terminal GFP-tagged ABCG2 assessed as reduction in cell viability after 72 hrs by MTT assay; format: ADME, cell-based, Canis lupus familiaris, MDCK-II; conditions: dog
Method in brief: (§1)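 Seeding 3 x 10³ cells/well, 6 h attachment at 37 °C, 5% CO2, then compound for 72 h. Controls: 10% DMSO (positive), medium (negative). MTT 5 mg/ml stock for 1 h; formazan in DMSO; A570, background 690 nm. Normalized to control; GI50 from variable-slope sigmoidal fit.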

[2] = target: T1, Broad substrate specificity ATP-binding cassette transporter ABCG2 (Homo sapiens, UniProt Q9UNQ0); experiment: Inhibition of vanadate-sensitive ATPase activity of recombinant human ABCG2 expressed in baculovirus infected Sf9 cell membrane assessed as decrease in inorganic phosphate production at >1 uM after 20 mins by colorimetry; conditions: sf9, 20 min
T1 sequence (Q9UNQ0 whole entry): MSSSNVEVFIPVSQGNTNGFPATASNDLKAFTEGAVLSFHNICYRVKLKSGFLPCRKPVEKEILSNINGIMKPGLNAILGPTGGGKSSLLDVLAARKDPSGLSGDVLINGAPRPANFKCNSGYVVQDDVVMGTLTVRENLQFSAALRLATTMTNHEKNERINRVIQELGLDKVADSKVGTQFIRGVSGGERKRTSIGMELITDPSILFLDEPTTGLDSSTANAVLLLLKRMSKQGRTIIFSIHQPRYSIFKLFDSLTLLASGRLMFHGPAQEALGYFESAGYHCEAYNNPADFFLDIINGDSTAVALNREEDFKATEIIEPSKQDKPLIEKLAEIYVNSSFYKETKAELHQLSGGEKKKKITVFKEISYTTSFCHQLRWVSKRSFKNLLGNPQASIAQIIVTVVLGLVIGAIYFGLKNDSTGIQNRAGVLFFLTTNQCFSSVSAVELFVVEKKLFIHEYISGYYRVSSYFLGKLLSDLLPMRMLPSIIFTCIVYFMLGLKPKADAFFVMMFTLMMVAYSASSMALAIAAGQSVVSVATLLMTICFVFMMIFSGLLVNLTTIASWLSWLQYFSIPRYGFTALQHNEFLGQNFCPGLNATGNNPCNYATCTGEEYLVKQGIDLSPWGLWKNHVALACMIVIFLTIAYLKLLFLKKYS
Method in brief: (§2)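 Sf9 membranes from cells infected with baculovirus carrying human wild-type ABCG2, cholesterol-loaded; protein by BCA. Buffer: 40 mM MOPS-Tris pH 7.0, 50 mM KCl, 2 mM DTT, 500 µM EGTA-Tris, 5 mM azide, 1 mM ouabain, 10 µg protein. Reaction started with 3.3 mM MgATP, 20 min at 37 °C. Basal activity with 1 mM orthovanadate; 1 µM quercetin and 1 µM Ko143 as references. Pi by molybdate/ascorbate at 880 nm against K2HPO4 standard; triplicates.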

[3] = target: T1, Broad substrate specificity ATP-binding cassette transporter ABCG2; experiment: Non-competitive inhibition of human C-terminal GFP-tagged ABCG2 expressed in MDCK2 cells using pheophorbide A as substrate preincubated for 20 mins followed by substrate addition measured after 120 mins by Lineweaver-Burk plot analysis; format: cell-based; conditions: mdck-ii, 2 h
Method in brief: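 Pheophorbide A accumulation in MDCK II BCRP cells with substrate at 0.2, 0.4, 0.5, 1.0, 1.5 and 2.0 μM. Inhibitor at 0, 0.031, 0.1, 0.18, 0.31 and 0.56 μM. Transport velocities analyzed by Lineweaver-Burk linearization; inhibition type assigned from changes in KM and Vmax.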

ABCG2 = experiment: Therapeutic ratio of GI50 for MDCK2 cells expressing human C-terminal GFP-tagged ABCG2 to IC50 for human C-terminal GFP-tagged ABCG2 expressed in MDCK2 cells; format: ADME, cell-based; conditions: dog, read-out: TI
Method in brief: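 Ratio of GI50 from a 72 h MTT assay in MDCK II BCRP cells to IC50 from the pheophorbide A assay in the same cells.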

[4] = target: Multidrug resistance-associated protein 1 (Homo sapiens, UniProt P33527); experiment: Inhibition of ABCC1 in human H69AR cells at 10 uM incubated for 30 mins measured up to 3600 secs with time intervals of 60 secs by calcein accumulation assay; format: cell-based
Sequence of Multidrug resistance-associated protein 1 (P33527 whole entry): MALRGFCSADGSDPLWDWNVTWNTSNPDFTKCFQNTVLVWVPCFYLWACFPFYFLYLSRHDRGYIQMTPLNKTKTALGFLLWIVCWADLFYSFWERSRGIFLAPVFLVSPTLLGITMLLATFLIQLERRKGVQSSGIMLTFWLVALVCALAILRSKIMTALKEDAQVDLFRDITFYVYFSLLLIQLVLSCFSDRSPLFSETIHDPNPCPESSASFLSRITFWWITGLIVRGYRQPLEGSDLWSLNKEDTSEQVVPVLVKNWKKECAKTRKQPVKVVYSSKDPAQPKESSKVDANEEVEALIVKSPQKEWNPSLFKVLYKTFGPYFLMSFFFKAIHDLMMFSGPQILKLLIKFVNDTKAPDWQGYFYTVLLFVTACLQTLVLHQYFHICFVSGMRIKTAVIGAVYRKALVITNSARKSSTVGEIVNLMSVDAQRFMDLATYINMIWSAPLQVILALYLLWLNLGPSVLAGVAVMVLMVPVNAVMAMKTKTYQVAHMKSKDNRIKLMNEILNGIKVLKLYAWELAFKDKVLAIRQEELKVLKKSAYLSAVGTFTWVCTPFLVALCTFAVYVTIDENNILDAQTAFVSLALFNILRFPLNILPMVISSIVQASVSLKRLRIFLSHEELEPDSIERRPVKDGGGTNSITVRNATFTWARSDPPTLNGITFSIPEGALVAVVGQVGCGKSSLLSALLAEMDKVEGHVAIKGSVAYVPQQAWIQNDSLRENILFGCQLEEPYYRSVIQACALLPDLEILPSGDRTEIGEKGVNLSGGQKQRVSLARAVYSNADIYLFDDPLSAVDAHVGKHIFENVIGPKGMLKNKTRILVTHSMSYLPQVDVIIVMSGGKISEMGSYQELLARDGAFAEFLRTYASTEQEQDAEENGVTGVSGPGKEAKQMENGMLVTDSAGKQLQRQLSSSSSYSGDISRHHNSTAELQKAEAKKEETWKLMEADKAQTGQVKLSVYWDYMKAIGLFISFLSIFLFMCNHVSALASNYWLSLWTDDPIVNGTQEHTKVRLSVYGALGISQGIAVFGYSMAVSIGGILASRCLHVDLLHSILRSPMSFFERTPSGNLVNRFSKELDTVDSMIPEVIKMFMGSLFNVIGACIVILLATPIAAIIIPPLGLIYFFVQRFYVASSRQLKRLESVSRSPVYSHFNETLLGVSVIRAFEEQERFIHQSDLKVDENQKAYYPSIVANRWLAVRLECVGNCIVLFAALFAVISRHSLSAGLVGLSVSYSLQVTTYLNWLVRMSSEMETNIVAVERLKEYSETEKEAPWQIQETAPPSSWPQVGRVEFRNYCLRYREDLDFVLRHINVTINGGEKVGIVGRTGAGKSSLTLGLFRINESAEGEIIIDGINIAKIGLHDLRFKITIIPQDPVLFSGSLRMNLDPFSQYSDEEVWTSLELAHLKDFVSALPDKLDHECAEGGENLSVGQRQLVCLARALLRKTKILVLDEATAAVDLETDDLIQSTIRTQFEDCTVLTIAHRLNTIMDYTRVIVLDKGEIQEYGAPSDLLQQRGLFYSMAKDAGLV
Method in brief: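 Calcein AM assay in ABCC1-overexpressing H69AR cells, about 30,000/well, 30 min preincubation with compound at 10 μM. Calcein AM (1.25 µM solution) added; fluorescence at ex 485/em 520 nm every 60 s up to 3600 s at 37 °C.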

[5] = target: T1, Broad substrate specificity ATP-binding cassette transporter ABCG2; experiment: Induction of vanadate-sensitive ATPase activity of recombinant human ABCG2 expressed in baculovirus infected Sf9 cell membrane assessed as increase in inorganic phosphate production up to 1 uM after 20 mins by colorimetry; conditions: sf9, 20 min; method in brief: as §2
[6] = target: T1, Broad substrate specificity ATP-binding cassette transporter ABCG2; experiment: Inhibition of human C-terminal GFP-tagged ABCG2 expressed in MDCK2 cells assessed as SN-38-induced cytotoxicity by measuring cell viability at 0.01 to 0.1 uM after 72 hrs by MTT assay; format: cell-based; conditions: mdck-ii
Method in brief: (§3)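 SN-38 dose-response curves in MDCK II BCRP cells (canine kidney line stably transfected with human ABCG2 C-terminally fused to GFP) and parental MDCK II wild-type cells. Modulator was present at a final 0.01 or 0.1 µM. Cells were seeded at 3 x 10³ per well, attached 6 h, then exposed 72 h. MTT was read at 570 nm minus 690 nm. Data were normalized and fitted with variable-slope sigmoidal regression.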

[7] = Cytotoxicity against MDCK2 cells assessed as reduction in cell viability after 72 hrs by MTT assay; format: cell-based, Canis lupus familiaris, MDCK-II; conditions: dog; method in brief: as §1
[8] = target: T2, ATP-dependent translocase ABCB1 (Homo sapiens, UniProt P08183); experiment: Inhibition of ABCB1 in human A2780/ADR cells incubated for 30 mins measured up to 3600 secs with time intervals of 60 secs by calcein accumulation assay; format: cell-based
T2 sequence (P08183 whole entry): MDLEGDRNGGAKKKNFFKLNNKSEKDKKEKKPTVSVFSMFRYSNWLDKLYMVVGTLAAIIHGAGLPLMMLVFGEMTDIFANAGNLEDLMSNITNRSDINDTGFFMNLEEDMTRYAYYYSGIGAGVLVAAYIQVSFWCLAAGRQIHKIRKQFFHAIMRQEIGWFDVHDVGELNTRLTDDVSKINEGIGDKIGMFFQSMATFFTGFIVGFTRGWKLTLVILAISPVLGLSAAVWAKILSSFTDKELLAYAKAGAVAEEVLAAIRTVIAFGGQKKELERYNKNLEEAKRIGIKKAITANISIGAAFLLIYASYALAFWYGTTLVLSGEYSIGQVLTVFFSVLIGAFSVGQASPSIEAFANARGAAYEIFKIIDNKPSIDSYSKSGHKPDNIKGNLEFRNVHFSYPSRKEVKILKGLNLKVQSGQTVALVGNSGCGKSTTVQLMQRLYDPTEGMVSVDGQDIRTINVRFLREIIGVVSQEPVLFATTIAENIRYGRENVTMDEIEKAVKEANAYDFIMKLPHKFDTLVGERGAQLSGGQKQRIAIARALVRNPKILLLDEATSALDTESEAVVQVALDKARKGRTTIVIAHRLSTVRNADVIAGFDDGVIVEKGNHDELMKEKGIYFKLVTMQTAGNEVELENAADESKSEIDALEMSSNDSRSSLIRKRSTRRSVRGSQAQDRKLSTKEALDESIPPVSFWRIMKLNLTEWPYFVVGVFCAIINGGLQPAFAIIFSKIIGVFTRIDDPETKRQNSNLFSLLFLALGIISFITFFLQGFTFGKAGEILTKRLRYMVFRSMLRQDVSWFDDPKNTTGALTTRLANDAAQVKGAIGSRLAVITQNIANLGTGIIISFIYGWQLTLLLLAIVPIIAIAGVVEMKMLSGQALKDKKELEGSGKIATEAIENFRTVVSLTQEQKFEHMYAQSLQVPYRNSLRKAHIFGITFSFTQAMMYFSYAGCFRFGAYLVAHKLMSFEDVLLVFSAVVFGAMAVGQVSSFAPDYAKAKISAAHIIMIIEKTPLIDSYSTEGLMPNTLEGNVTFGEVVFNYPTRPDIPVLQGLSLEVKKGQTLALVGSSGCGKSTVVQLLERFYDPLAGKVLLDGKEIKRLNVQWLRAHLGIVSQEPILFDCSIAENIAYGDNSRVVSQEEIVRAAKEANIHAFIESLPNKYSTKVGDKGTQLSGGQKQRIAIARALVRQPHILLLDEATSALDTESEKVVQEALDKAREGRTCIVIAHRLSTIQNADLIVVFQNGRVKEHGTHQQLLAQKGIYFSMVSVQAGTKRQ

MDCK-II = experiment: Potentiation of SN-38-induced cytotoxicity in MDCK2 cells assessed as decrease in cell viability at 0.01 to 0.1 uM after 72 hrs by MTT assay; format: functional, cell-based; conditions: Canis lupus familiaris; method in brief: as §3
[9] = target: T1, Broad substrate specificity ATP-binding cassette transporter ABCG2; experiment: Inhibition of human C-terminal GFP-tagged ABCG2 expressed in MDCK2 cells using pheophorbide A as substrate preincubated for 20 mins followed by substrate addition measured after 120 mins by flow cytometry; format: cell-based, MDCK-II
Method in brief: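 MDCK II BCRP cells, about 45,000/well in KHB, preincubated with compound for 20 min at 37 °C, 5% CO2. Pheophorbide A added (5 µM solution), then 120 min to steady state. Flow cytometry: excitation 488 nm, emission >670 nm (FL3); GFP in FL1. IC50 from 4-parameter logistic fit; duplicates.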

[10] = target: T2, ATP-dependent translocase ABCB1; experiment: Inhibition of ABCB1 mediated efflux in human MCF7/DX1 cells assessed as intracellular rhodamine-123 accumulation after 30 to 40 mins by flow cytometry; format: cell-based
[11] = target: T1, Broad substrate specificity ATP-binding cassette transporter ABCG2; experiment: Inhibition of ABCG2 (unknown origin)

inhibition (INH) [2]: Active
inhibition (INH) [3]: Active
inhibition (INH) [4]: Not Active
Activity [5]: Active
IC50 [8]: 14.9 µM
IC50 [9]: 0.19 µM
Structure (SMILES): COc1ccc(/C=C/C(=O)c2ccc(Nc3nc(-c4ccc(OC)c(OC)c4)nc4ccccc34)cc2)cc1OC
GI50 at 72 h [1]: 92.9 µM
selectivity ratio (ABCG2): 489
inhibition (INH) [6]: Active
GI50 at 72 h [7]: 132 µM
Activity (MDCK-II): Active

IC50 [10]: 0.8 µM
Structure (SMILES): COc1ccc2c3c1O[C@H]1C[C@@H](OC(=O)CCCCCCCCC(=O)O[C@H]4C=C[C@@]56CN(C)CCc7ccc(OC)c(c75)O[C@H]6C4)C=C[C@@]31CN(C)CC2

IC50 [11]: 5.12 µM
Structure (SMILES): COc1ccc(/C=C/C(=O)c2ccc(OC)c(OC)c2)cc1OC
